Results gathered from unrelated publications.
Medium: plasma

test system	setting	Cmax	Structure (SMILES)
male Sprague-Dawley rat	intraperitoneal, 5 mg/kg	12500 ng/mL	Nc1ccn([C@@H]2O[C@H](CO)[C@@H](O)C2(F)F)c(=O)n1
male Sprague-Dawley rat	intravenous, 1 mg/kg	113 ng/mL	O=C1CCC(N2Cc3cc(C4CCN(Cc5ccccc5)CC4)ccc3C2=O)C(=O)N1 (stereo not shown)
male Sprague-Dawley rat	intravenous, 1 mg/kg, single dose	28.2 ng/mL	CONC(=O)c1cccc2c1cc(C)n2-c1nc2c(c(NCc3ccccc3)n1)CCCN2
male Sprague-Dawley rat	oral, 10 mg/kg	169 ng/mL	C[C@H]1[C@@H](O)O[C@@H]2O[C@@]3(C)CC[C@H]4[C@H](C)CC[C@@H]1[C@@]24OO3
rat	oral, 40 mg/kg, single dose	7420 ng/mL	[2H]C([2H])([2H])NC(=O)c1cc(Oc2ccc(NC(=O)Nc3ccc(Cl)c(C(F)(F)F)c3)cc2)ccn1
male Sprague-Dawley rat	oral, 5 mg/kg	876 ng/mL	COc1cc(-c2cc(C(C)=O)n3ccccc23)c(OC)cc1Cn1ccnc1
Sprague-Dawley rat	oral, 40 mg/kg	703 ng/mL	CC[C@@H]([C@H](C)O)n1ncn(-c2ccc(N3CCN(c4ccc(OC[C@@H]5CO[C@@](Cn6cncn6)(c6ccc(F)cc6F)C5)cc4)CC3)cc2)c1=O
male Sprague-Dawley rat	intravenous, 2 mg/kg	1800 ng/mL	COc1nc(-c2cccc(-c3ccccc3)c2C)ccc1CNCCNC(=O)CCCCCCCCCCC(=O)N1CCN(CCNC(=O)c2cc3c(=O)n4cccc(C)c4nc3n(CCc3cccs3)c2=N)CC1
male Sprague-Dawley rat	oral, 10 mg/kg, single dose	468 ng/mL	C[C@H]1Oc2cc(cnc2N)-c2c(nn(C)c2C#N)CN(C)C(=O)c2ccc(F)cc21
female Sprague-Dawley rat	intravenous, 5 mg/kg	150 ng/mL	COc1ccc(N(Cc2csc(-c3ccccc3)n2)C(=O)CCCCCC(=O)NO)cc1
rat	oral, 40 mg/kg	84.4 ng/mL	C=CC(=O)N1CCC[C@@H](n2nc(-c3ccc(Oc4ccccc4)cc3)c3c(N)ncnc32)C1
male rat	intravenous, 2.5 mg/kg	3090 ng/mL	CCCCC(=O)Nc1ccc(-c2ccc3ncn(CCC)c(=O)c3c2)cn1
male Sprague-Dawley rat	oral, 36 mg/kg	333 ng/mL	C1=C/COCc2cc(ccc2OCCN2CCCC2)Nc2nccc(n2)-c2cccc(c2)COC/1
rat	oral, 60 mg/kg	4 µM	C=CCn1c(=O)c2cnc(Nc3ccc(N4CCN(C)CC4)cc3)nc2n1-c1ccc2c(n1)[C@@](O)(CC)CC2
male Sprague-Dawley rat	oral, 80 mg/kg	1.13 ng/mL	C[C@@]12C[C@@]3(O)O[C@@H](O1)[C@]1(COC(=O)c4ccccc4)[C@H]3C[C@@]12O[C@@H]1O[C@H](CO)[C@@H](O)[C@H](O)[C@H]1O
male Sprague-Dawley rat	oral, 8 mg/kg, single dose	136 ng/mL	CCCc1nc2c(C)cc(-c3nc4ccccc4n3C)cc2n1Cc1ccc(-c2ccccc2C(=O)O)cc1
